According to ChEMBL document CHEMBL4321796, “Proteolysis Targeting Chimeras for the Selective Degradation of Mcl-1/Bcl-2 Derived from Nonselective Target Binding Ligands” (J Med Chem, 2019):
pIC50: −log10 of the molar value. Activity calls are given as the source filed them. The calls are words filed in the database; no cut-off is given here.

Experiments:
[1] = molecular target: T1, Protein cereblon/Apoptosis regulator Bcl-2 (Homo sapiens, UniProt P10415+Q96SW2); test: Induction of CRBN-mediated Bcl-2 degradation in human HeLa cells assessed as relative abundance at 10 uM measured at 4 hrs by Western blot analysis (reference value: 1); assay type: cell-based
Method in brief: (§1)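 HeLa cells in DMEM with 10% FBS, exposed to 10 µM compound over a 0–24 h time course. Mcl-1 and Bcl-2 detected by immunoblot (NP-40 lysis, BCA-equalized SDS-PAGE, PVDF, ECL) and quantified relative to DMSO control; mean ± s.d., n=3 independent samples.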

[2] = molecular target: T2, Protein cereblon/Induced myeloid leukemia cell differentiation protein Mcl-1 (Homo sapiens, UniProt Q07820+Q96SW2); test: Induction of CRBN-mediated Mcl-1 degradation in human HeLa cells at 10 uM by Western blot analysis; assay type: cell-based; settings: TDE = time-dependent effect
[3] = molecular target: T1, Protein cereblon/Apoptosis regulator Bcl-2; test: Induction of CRBN-mediated Bcl-2 degradation in human HeLa cells assessed as relative abundance at 1 uM after 12 hrs by Western blot analysis (reference value: 1); assay type: cell-based
[4] = molecular target: T1, Protein cereblon/Apoptosis regulator Bcl-2; test: Induction of CRBN-mediated Bcl-2 degradation in human HeLa cells assessed as relative abundance at 10 uM measured at 16 hrs by Western blot analysis (reference value: 1); assay type: cell-based; method in brief: as §1
[5] = molecular target: T1, Protein cereblon/Apoptosis regulator Bcl-2; test: Induction of CRBN-mediated Bcl-2 degradation in human HeLa cells assessed as relative abundance at 10 uM measured at 20 hrs by Western blot analysis (reference value: 1); assay type: cell-based; method in brief: as §1
[6] = molecular target: Apoptosis regulator Bcl-2 (Homo sapiens, UniProt P10415); test: Inhibition of biotinylated Bim peptide (81 to 106 residues) binding to His-tagged human Bcl-2 expressed in Escherichia coli BL21 (DE3) cells preincubated for 1 hr followed by biotinylated Bim peptide addition measured after 2 hrs by ELISA
Method in brief: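 Inhibitor serially diluted (100–0.1 µM) from 10 mM DMSO stock, preincubated 1 h with 200 nM His-tagged protein in PBS (final DMSO 4%), then added 2 h to streptavidin plates holding biotin-Bim (plated at 0.09 mg/mL). Incubations at 4 °C. Detection with HRP anti-His, TMB 30 min, H2SO4 stop, A450. IC50 averaged from three independent experiments, with SD.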

[7] = molecular target: T2, Protein cereblon/Induced myeloid leukemia cell differentiation protein Mcl-1; test: Protac activity at CRBN/Mcl-1 in human HeLa cell lysates assessed as ternary complex formation by Western blot analysis based pull-down assay; assay type: subcellular; settings: Lysate
Method in brief: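 HeLa lysate (25×10^6 cells, 1% Triton X-100 IP buffer), 1 mg total protein, incubated overnight with 1 µg CRBN antibody across a compound concentration gradient. Capture on protein A+G agarose, three Triton washes, boiled in loading buffer. Mcl-1, Bcl-2 and CRBN detected by immunoblotting. n=3 independent samples.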

[8] = molecular target: T2, Protein cereblon/Induced myeloid leukemia cell differentiation protein Mcl-1; test: Induction of CRBN-mediated Mcl-1 degradation in human HeLa cells assessed as decrease in Mcl-1 level at 1 uM after 12 hrs by Western blot analysis relative to control; assay type: cell-based; set-up: scale not given: the % may be the effect or the level left
[9] = molecular target: T1, Protein cereblon/Apoptosis regulator Bcl-2; test: Induction of CRBN-mediated Bcl-2 degradation in human HeLa cells assessed as relative abundance at 0.1 uM after 12 hrs by Western blot analysis (reference value: 1); assay type: cell-based
[10] = test system: NCI-H23; test: Cytotoxicity against human H23 cells assessed as effect on PARP cleavage at 0.3 to 10 uM incubated for 12 hrs by Western blot analysis; assay type: functional, cell-based
Method in brief: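 H23 cells grown in RPMI1640 with 10% FBS at 37°C, 5% CO2, treated 12 h over a concentration gradient. Mcl-1 and PARP cleavage read by immunoblot: NP-40 lysis buffer with protease inhibitors, BCA-normalized SDS-PAGE, PVDF, ECL detection; n=3 independent samples.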

[11] = molecular target: T2, Protein cereblon/Induced myeloid leukemia cell differentiation protein Mcl-1; test: Induction of CRBN-mediated Mcl-1 degradation in human HeLa cells at 10 uM pretreated with proteasome inhibitor MG-132 followed by compound addition by Western blot analysis; assay type: cell-based
[12] = molecular target: T2, Protein cereblon/Induced myeloid leukemia cell differentiation protein Mcl-1; test: Induction of CRBN-mediated Mcl-1 degradation in human HeLa cells assessed as relative abundance at 0.3 uM after 12 hrs by Western blot analysis (reference value: 1); assay type: cell-based
[13] = molecular target: T2, Protein cereblon/Induced myeloid leukemia cell differentiation protein Mcl-1; test: Induction of CRBN-mediated Mcl-1 degradation in human K562 cells incubated for 12 hrs by Western blot analysis; assay type: cell-based
Method in brief: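 K562 cells kept in RPMI1640 with 10% FBS at 37 °C, 5% CO2. After compound treatment, cells lysed in NP-40 buffer with protease inhibitors. Equal protein run on SDS-PAGE, then immunoblotted; protein levels quantified from the blots.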

T1 sequence (P10415 whole entry, looked up): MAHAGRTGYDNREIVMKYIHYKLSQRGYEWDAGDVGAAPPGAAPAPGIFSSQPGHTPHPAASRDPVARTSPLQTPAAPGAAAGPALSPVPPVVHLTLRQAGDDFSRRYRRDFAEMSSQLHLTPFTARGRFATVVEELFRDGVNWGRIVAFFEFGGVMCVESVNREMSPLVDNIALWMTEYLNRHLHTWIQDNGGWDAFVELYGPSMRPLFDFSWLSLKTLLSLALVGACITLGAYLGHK
T1 sequence (Q96SW2 whole entry, looked up): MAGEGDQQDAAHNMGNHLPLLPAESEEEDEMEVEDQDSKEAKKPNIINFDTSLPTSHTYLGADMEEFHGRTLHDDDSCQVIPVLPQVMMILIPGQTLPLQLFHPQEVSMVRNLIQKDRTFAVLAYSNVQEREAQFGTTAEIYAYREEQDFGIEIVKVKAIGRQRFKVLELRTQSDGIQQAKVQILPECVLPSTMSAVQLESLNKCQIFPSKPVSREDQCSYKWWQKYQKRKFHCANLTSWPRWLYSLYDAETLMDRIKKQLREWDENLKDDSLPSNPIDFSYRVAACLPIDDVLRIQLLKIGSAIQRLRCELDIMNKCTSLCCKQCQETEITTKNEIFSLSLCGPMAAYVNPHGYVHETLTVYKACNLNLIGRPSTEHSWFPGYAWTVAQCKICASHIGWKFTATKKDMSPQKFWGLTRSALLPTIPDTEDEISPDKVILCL
T2 sequence (Q07820 whole entry, looked up): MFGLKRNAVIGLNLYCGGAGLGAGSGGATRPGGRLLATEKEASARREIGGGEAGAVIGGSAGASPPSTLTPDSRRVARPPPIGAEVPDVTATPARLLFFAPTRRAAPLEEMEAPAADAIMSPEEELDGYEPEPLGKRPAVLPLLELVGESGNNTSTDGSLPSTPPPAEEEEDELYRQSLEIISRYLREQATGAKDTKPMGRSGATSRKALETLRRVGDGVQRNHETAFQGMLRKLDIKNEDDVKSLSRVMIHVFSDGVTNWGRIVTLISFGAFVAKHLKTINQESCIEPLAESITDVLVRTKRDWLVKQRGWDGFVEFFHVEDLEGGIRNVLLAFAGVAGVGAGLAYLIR
T2 sequence (Q96SW2 whole entry, looked up): as the sequence (Q96SW2 whole entry, looked up) above
Chain of Apoptosis regulator Bcl-2 (P10415 whole entry, the tested form may be a part): as the sequence (P10415 whole entry, looked up) above

Q: Which results are given for `O=C(CCCCC(=O)NCCN1C(=O)c2cccc3c(Sc4ccc(Br)cc4)ccc(c23)C1=O)NCCCCCCNc1cccc2c1C(=O)N(C1CCC(=O)NC1=O)C2=O` (stereo not drawn)?
A: fold change (FC) [1]: 1.1; Activity [2]: Tde; fold change (FC) [3]: 0.9 to 1; fold change (FC) [4]: 1; fold change (FC) [5]: 1; pIC50 [6]: 6.27; Activity [7]: Dose-dependent effect; Activity [8]: 70%; fold change (FC) [9]: 0.9; Activity [10]: Active; Activity [11]: inactive; fold change (FC) [12]: 0.9; Activity [13]: Active
